ChEMBL document CHEMBL3526150, “Stereoselective interaction of pantoprazole with ABCG2. I. Drug accumulation in rat milk” (Drug Metab Dispos, 2012)

Assays:
MDCK = assay: Asymmetrical efflux ratio of permeability in MDCK cells at 25 uM after 1 hr; type: ADME, cell-based, Canis lupus familiaris; conditions: dog
Method in brief: (§1)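 Rat Abcg2-transfected and empty-vector MDCKII cells seeded at 1.0×10^6 cells/well on 3.0 μm Transwell filters, grown 4 days to TEER >200 Ω·cm². Racemic pantoprazole donor at 25 μM, 37°C, 5% CO2. Receiver sampled at 1, 2, 3, 4 h; [³H]mannitol checked monolayer integrity. Efflux ratio taken at 1 h from initial rates; n=3.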

Rattus norvegicus = assay: (§2) Clearance in jugular and femoral vein-cannulated lactating Sprague-Dawley rat at 0.4 mg/ml, iv administered as infusion; type: ADME, organism-based; conditions: in vivo
Method in brief: (§3)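 Lactating Sprague-Dawley rats on days 10–12 postpartum, jugular and femoral cannulated under ketamine/xylazine. Crossover design: i.v. bolus of GF120918 (10 mg/kg in DMSO) or DMSO 10 min before an 8 h i.v. infusion of racemic drug in saline (0.4 mg/ml/h). Enantiomers measured by chiral LC-MS. Clearance = infusion rate / mean serum level over 2–8 h. M/S = 8 h milk level / serum level. n=5.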

[1] = Fraction unbound in jugular and femoral vein-cannulated lactating Sprague-Dawley rat whole milk at 0.4 mg/ml, iv administered as infusion after 8 hrs by equilibrium dialysis method; type: ADME, organism-based
Method in brief: (§4)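 Equilibrium dialysis of rat serum and milk against 0.133 M phosphate buffer (serum pH 7.45, milk pH 6.8), 8 h at 37°C, in 0.5 ml cells. Serum levels used were those seen in the infusion study. Both sides measured by LC-MS. n=4.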

[2] = target: T1, Broad substrate specificity ATP-binding cassette transporter ABCG2 (Rattus norvegicus, UniProt Q80W57); assay: Activity at rat ABCG2 expressed in MDCK cells assessed as asymmetrical efflux ratio of permeability at 25 uM after 1 hr; type: ADME, cell-based; method in brief: as §1
T1 sequence (Q80W57 whole entry): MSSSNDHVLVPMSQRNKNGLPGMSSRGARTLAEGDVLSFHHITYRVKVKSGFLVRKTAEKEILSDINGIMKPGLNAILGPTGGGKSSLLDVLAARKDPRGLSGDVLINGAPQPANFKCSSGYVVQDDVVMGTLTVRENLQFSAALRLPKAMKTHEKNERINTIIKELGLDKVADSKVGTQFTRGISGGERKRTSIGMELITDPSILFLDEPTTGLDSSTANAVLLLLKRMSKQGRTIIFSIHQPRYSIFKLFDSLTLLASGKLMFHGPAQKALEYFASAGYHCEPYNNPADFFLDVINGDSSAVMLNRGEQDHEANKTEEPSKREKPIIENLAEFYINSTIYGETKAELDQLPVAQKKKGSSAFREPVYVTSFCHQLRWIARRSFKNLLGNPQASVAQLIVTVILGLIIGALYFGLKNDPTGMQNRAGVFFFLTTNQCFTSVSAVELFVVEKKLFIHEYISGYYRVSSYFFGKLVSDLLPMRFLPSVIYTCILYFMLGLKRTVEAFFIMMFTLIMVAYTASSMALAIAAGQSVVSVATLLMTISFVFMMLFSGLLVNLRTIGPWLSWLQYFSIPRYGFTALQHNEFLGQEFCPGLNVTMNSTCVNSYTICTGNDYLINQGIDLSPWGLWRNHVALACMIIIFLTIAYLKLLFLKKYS

[3] = Drug uptake in jugular and femoral vein-cannulated lactating Sprague-Dawley rat milk at 0.4 mg/ml, iv administered as infusion after 8 hrs by LC-MS analysis in presence of GF120918; type: ADME, organism-based; conditions: in vivo
Method in brief: (§5)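 Lactating Sprague-Dawley rats on days 10–12 postpartum, cannulated. i.v. bolus of GF120918 (10 mg/kg in DMSO) or DMSO alone, then 10 min later an 8 h i.v. infusion of racemic drug in saline (0.4 mg/ml/h). Serum sampled at 2, 4, 6, 8 h. Milk collected by manual expression under light ketamine anesthesia at 8 h. Isomers quantified by LC-MS with zonisamide internal standard. n=5.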

[4] = Drug uptake in jugular and femoral vein-cannulated lactating Sprague-Dawley rat milk at 0.4 mg/ml, iv administered as infusion after 8 hrs by LC-MS analysis; type: ADME, organism-based; conditions: in vivo; method in brief: as §5
Serum [5] = assay: (§6) Drug uptake in jugular and femoral vein-cannulated lactating Sprague-Dawley rat serum at 0.4 mg/ml, iv administered as infusion after 2 hrs by LC-MS analysis; type: ADME, organism-based; conditions: in vivo, 2 h; method in brief: as §5
Serum [6] = assay: (§7) Fraction unbound in jugular and femoral vein-cannulated lactating Sprague-Dawley rat serum at 0.4 mg/ml, iv administered as infusion after 8 hrs by equilibrium dialysis method; type: ADME, organism-based; conditions: in vivo, 8 h; method in brief: as §4
[7] = as §2; type: ADME, organism-based; conditions: female, Sprague-Dawley, in vivo, 0.4 mg/ml; method in brief: as §3
[8] = Ratio of drug level in milk to serum in jugular and femoral vein-cannulated lactating Sprague-Dawley rat at 0.4 mg/ml, iv administered as infusion in presence of GF120918; type: ADME, organism-based; conditions: female, with GF120918
[9] = as §6; type: ADME, organism-based; conditions: female, Sprague-Dawley, serum, 0.4 mg/ml, read-out: Drug uptake; method in brief: as §5
[10] = Dissociation constant, pKa of the compound; type: physicochemical
Serum [11] = assay: Drug uptake in jugular and femoral vein-cannulated lactating Sprague-Dawley rat serum at 0.4 mg/ml, iv administered as infusion after 2 hrs by LC-MS analysis in presence of GF120918; type: ADME, organism-based; conditions: in vivo; method in brief: as §5
[12] = as §7; type: ADME, organism-based; conditions: female, Sprague-Dawley, serum, 0.4 mg/ml; method in brief: as §4
[13] = Protein binding in human serum; type: ADME, cell-free; conditions: read-out: PB

Row | Ratio (MDCK) | CL (Rattus norvegicus) [mL/min/kg] | Fu ([1]; in vivo, 8 h) [%] | Ratio [2] | Drug uptake [3] [µg/mL] | Drug uptake [4] [µg/mL] | Drug uptake (Serum [5]) [µg/mL] | Fu (Serum [6]) [%] | clearance [7] [mL/min/kg] | fraction unbound at 8 h ([1]; female, Sprague-Dawley, whole milk, 0.4 mg/ml) | Kp [8] | concentration at 2 h [9] [ng/mL] | pKa [10] | Drug uptake (Serum [11]) [%] | fraction unbound at 8 h [12] | fraction unbound [13] | SMILES
1 | 0.9 | 9.5 | 26 | 5.15 | 0.53 | 0.64 | 1.2 | 2.33 |  |  |  |  |  |  |  |  | COc1ccnc(C[S+]([O-])c2nc3cc(OC(F)F)ccc3[n-]2)c1OC.O.[Na+] (stereo in doubt; (+)) [PANTOPRAZOLE SODIUM]
2 |  |  |  | 1.51 | 1.1 | 2.26 |  |  | 7.33 | 0.271 | 0.5 | 1630 | 3.9 | 37 | 0.0238 |  | COc1ccnc(C[S+]([O-])c2nc3cc(OC(F)F)ccc3[n-]2)c1OC.O.[Na+] (stereo in doubt; (-)) [PANTOPRAZOLE SODIUM]
3 |  |  |  |  |  |  |  |  |  |  |  |  |  |  |  | < 0.02 | COc1ccnc(C[S+]([O-])c2nc3ccc(OC(F)F)cc3[nH]2)c1OC (centres undefined) [PANTOPRAZOLE SODIUM]
